Key:
Format in all cases: functional, cell-based
[1] = test system: MCF7; assay: Cytotoxicity against human MCF7 cells assessed as cell viability after 72 hrs by CCK cell proliferation assay; details: MCF7, 72 h
How it was run: (§1)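 Cells plated at 3,000–5,000 per well; dosing began 24 h after plating, using a rising concentration series. After 72 h, cell counting kit reagent added and incubation continued 1–4 h. Viable cells read as OD at 450 nm. Inhibition rate = (1 − OD treated/OD control) × 100%. Wells in triplicate, each compound tested three times; IC50 is the mean of three independent experiments.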

[2] = Cytotoxicity against human HL60 cells assessed as cell viability after 72 hrs by CCK cell proliferation assay; details: HL-60, 72 h; how it was run: as §1
[3] = Cytotoxicity against human SUM159 cells assessed as cell viability after 72 hrs by CCK cell proliferation assay; details: SUM-159-PT; how it was run: as §1
[4] = test system: C6; assay: Cytotoxicity against rat C6 cells assessed as cell viability after 72 hrs by CCK cell proliferation assay; details: C6, 72 h; how it was run: as §1

Row | Structure (SMILES) | IC50 [1] | IC50 [2] | IC50 [3] | IC50 [4]
1 | C=C1C(=O)O[C@H]2[C@H]1CC/C(C)=C\CC[C@@]1(C)O[C@@H]21 | 5.9 µM | 1.2 µM | 7.7 µM | 3.9 µM
2 | C=C1C(=O)O[C@@H]2C3O[C@]3(C)CC/C=C(\C)CC[C@@H]12 (stereo partly specified) | 6.9 µM | 2.5 µM | 10.3 µM | 6.6 µM
3 | C=C1C(=O)O[C@H]2[C@@H]1CC/C(C)=C\CC[C@@]1(C)O[C@@H]21 | 13 µM | 4.2 µM | 3.5 µM | 41.8 µM
4 | C=C1C(=O)O[C@H]2[C@@H]1CC/C(C)=C/CC[C@@]1(C)O[C@@H]21 | 17.6 µM | 2.9 µM | 12.3 µM | 24 µM

From ChEMBL document CHEMBL3351257, “Total syntheses of parthenolide and its analogues with macrocyclic stereocontrol” (J Med Chem, 2014)
